# Non-standard residues stand in square brackets, D forms with d. Residues, ends and D or L forms follow the SMILES beside them. ξ: configuration not given here. ξDap = NCC(N)C(=O)O
# How the values were obtained:
# [1] = biological target: T1, Growth hormone secretagogue receptor type 1 (Homo sapiens, UniProt Q92847); test: Inverse agonist activity at human GHSR1a receptor expressed in COS-7 cells assessed as inositol phosphate accumulation after 2 hrs by anion exchange chromatography relative to control; type: functional, cell-based
# [2] = biological target: T2, Neuropeptide Y receptor type 2 (Homo sapiens) (UniProt P49146); test: Agonist activity at human neuropeptide Y Y2 receptor expressed in COS-7 cells cotransfected with chimeric Gi/q protein assessed as inositol phosphate accumulation after 2 hrs by anion exchange chromatography relative to control; type: functional, cell-based
# T2 sequence (whole entry): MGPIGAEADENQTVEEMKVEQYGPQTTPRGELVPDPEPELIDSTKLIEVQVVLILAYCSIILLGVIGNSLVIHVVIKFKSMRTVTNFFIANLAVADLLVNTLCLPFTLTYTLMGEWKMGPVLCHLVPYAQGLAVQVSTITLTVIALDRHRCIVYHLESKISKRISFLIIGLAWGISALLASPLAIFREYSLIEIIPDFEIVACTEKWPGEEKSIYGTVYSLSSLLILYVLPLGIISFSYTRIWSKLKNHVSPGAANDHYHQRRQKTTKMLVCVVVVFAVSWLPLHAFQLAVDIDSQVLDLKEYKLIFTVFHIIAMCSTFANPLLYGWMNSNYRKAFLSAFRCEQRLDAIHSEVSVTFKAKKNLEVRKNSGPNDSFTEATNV
# How it was run: (§1)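 Inositol phosphate turnover in COS-7 cells stably co-expressing human Y2 receptor and chimeric Gi/q protein; concentration-response curves, responses as % of maximum Y2 activity; SEM over two biological replicates.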
# [3] = biological target: T3, Neuropeptide Y receptor type 1 (Homo sapiens) (UniProt P25929); test: Agonist activity at human neuropeptide Y Y1 receptor expressed in COS-7 cells cotransfected with chimeric Gi/q protein assessed as inositol phosphate accumulation at 1 uM after 2 hrs by anion exchange chromatography; type: functional, cell-based
# T3 sequence (whole entry): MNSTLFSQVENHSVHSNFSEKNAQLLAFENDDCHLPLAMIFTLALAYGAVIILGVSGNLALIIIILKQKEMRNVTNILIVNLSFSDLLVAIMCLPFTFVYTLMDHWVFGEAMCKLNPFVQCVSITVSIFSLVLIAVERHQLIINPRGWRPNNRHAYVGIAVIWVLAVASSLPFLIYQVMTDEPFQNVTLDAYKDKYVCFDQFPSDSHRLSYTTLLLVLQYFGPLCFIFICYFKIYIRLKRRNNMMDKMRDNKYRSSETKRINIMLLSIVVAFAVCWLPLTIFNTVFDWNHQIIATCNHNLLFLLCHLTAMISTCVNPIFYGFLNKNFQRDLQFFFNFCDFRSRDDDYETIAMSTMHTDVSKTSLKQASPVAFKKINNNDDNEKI
# How it was run: (§2)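 COS-7 cells stably co-expressing the corresponding human Y receptor plus a chimeric Gi/q protein; single high concentration tested in inositol phosphate accumulation; response as % of NPY response at each receptor; SEM over two biological replicates.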
# [4] = biological target: Neuropeptide Y receptor type 4 (Homo sapiens) (UniProt P50391); test: Agonist activity at human neuropeptide Y Y4 receptor expressed in COS-7 cells cotransfected with chimeric Gi/q protein assessed as inositol phosphate accumulation at 1 uM after 2 hrs by anion exchange chromatography; type: functional, cell-based; how it was run: as §2
# [5] = biological target: T4, Neuropeptide Y receptor type 5 (Homo sapiens) (UniProt Q15761); test: Agonist activity at human neuropeptide Y Y5 receptor expressed in COS-7 cells cotransfected with chimeric Gi/q protein assessed as inositol phosphate accumulation at 1 uM after 2 hrs by anion exchange chromatography; type: functional, cell-based; how it was run: as §2
# T4 sequence (whole entry): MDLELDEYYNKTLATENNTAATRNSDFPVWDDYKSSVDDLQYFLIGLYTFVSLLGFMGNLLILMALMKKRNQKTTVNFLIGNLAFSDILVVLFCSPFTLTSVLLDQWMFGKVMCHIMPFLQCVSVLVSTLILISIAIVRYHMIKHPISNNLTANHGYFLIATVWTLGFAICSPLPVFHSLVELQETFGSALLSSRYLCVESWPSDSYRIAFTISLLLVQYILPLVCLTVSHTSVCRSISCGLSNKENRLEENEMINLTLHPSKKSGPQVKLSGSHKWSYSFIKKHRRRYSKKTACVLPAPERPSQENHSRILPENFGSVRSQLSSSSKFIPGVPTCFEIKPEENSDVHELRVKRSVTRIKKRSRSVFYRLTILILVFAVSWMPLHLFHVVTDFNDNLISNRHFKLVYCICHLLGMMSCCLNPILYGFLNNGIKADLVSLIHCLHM
# [6] = biological target: T1, Growth hormone secretagogue receptor type 1; test: Inverse agonist activity at human GHSR1a receptor expressed in COS-7 cells assessed as inositol phosphate accumulation after 2 hrs by anion exchange chromatography; type: functional, cell-based
# [7] = biological target: T5, Neuropeptide Y receptor type 2 (Homo sapiens, UniProt P49146); test: Agonist activity at human neuropeptide Y Y2 receptor expressed in COS-7 cells cotransfected with chimeric Gi/q protein assessed as inositol phosphate accumulation after 2 hrs by anion exchange chromatography; type: functional, cell-based; how it was run: as §1
# T5 sequence (P49146 whole entry): T2 sequence (whole entry)
# [8] = biological target: T1, Growth hormone secretagogue receptor type 1; test: Displacement of [125I]ghrelin from human eYFP-fused ghrelin receptor expressed in COS7 cells after 75 mins by competitive receptor binding assay; type: cell-based, COS-7; details: cos-7
# [9] = biological target: T5, Neuropeptide Y receptor type 2; test: Displacement of [125I]PYY from human neuropeptide Y Y2 receptor expressed in HEK293 cells cotransfected with eYFP fusion protein after 2 hrs by competitive receptor binding assay; type: cell-based; details: hek293
# How it was run: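 Competitive binding against 125I-PYY in HEK-293 cells stably expressing human Y2 receptor; concentration-response curves.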
# T1 sequence (Q92847 whole entry): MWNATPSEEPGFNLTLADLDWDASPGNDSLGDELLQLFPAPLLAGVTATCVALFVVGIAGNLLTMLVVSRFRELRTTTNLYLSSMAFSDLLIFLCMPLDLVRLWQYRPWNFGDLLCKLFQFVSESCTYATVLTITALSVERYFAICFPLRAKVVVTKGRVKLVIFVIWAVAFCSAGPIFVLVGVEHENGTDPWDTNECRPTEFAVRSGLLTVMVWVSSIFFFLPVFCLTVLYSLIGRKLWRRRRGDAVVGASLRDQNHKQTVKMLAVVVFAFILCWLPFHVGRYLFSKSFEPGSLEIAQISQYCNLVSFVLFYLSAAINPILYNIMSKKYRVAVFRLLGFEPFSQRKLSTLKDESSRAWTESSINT
# Sequence of Neuropeptide Y receptor type 4 (Homo sapiens) (P50391 whole entry): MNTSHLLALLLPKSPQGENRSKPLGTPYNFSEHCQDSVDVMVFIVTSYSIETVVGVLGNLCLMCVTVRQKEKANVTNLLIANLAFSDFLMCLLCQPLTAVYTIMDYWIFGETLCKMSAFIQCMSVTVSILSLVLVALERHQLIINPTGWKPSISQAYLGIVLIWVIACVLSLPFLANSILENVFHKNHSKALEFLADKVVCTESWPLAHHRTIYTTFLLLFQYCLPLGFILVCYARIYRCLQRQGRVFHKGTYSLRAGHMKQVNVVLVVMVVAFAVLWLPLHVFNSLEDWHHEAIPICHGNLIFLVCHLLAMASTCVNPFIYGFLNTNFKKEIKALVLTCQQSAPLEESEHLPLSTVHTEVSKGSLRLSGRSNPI
compound,measurement,setting,value
CC(=O)NC(CNC(=O)CCC(=O)N[C@@H](CCCCN)C(=O)N[C@@H](CCCCN)C(=O)N[C@@H](Cc1cccc2ccccc12)C(=O)N[C@@H](Cc1ccccc1)C(=O)N[C@H](Cc1c[nH]c2ccccc12)C(=O)N[C@@H](CC(C)C)C(=O)N[C@@H](CC(C)C)C(N)=O)C(=O)N[C@@H](CC(C)C)C(=O)N[C@@H](CCCNC(=N)N)C(=O)N[C@@H](Cc1cnc[nH]1)C(=O)N[C@@H](Cc1ccc(O)cc1)C(=O)N[C@@H](CC(C)C)C(=O)N[C@@H](CC(N)=O)C(=O)N[C@@H](CC(C)C)C(=O)N[C@@H](CC(C)C)C(=O)N[C@H](C(=O)N[C@@H](CCCNC(=N)N)C(=O)N[C@@H](CCC(N)=O)C(=O)N[C@@H](CCCNC(=N)N)C(=O)N[C@@H](Cc1ccc(O)cc1)C(N)=O)[C@@H](C)O (some centres undefined),Efficacy,[1],78%
same,Efficacy,[2],82%
same,Efficacy,[3],< 25%
same,Efficacy,[4],< 25%
same,Efficacy,[5],33%
CC(C)C[C@H](NC(=O)[C@H](CC(C)C)NC(=O)[C@@H](Cc1c[nH]c2ccccc12)NC(=O)[C@H](Cc1ccccc1)NC(=O)[C@@H](Cc1cccc2ccccc12)NC(=O)[C@H](CCCCN)NC(=O)[C@H](CCCCN)NC(=O)CCC(=O)O)C(N)=O,EC50,[6]; cos-7,60.2 nM
same,EC50,[7]; cos-7,> 1000 nM
CC(C)C[C@H](NC(=O)[C@@H](Cc1c[nH]c2ccccc12)NC(=O)[C@H](Cc1ccccc1)NC(=O)[C@H](Cc1cccc2ccccc12)NC(=O)[C@@H](N)CCCCN)C(=O)N[C@@H](CC(N)=O)C(=O)O,Efficacy,[1],86%
CC(=O)N[C@@H](CCCCN)C(=O)N[C@@H](CC(C)C)C(=O)N[C@@H](CCCNC(=N)N)C(=O)N[C@@H](Cc1cnc[nH]1)C(=O)N[C@@H](Cc1ccc(O)cc1)C(=O)N[C@@H](CC(C)C)C(=O)N[C@@H](CC(N)=O)C(=O)N[C@@H](CC(C)C)C(=O)N[C@@H](CC(C)C)C(=O)N[C@H](C(=O)N[C@@H](CCCNC(=N)N)C(=O)N[C@@H](CCC(N)=O)C(=O)N[C@@H](CCCNC(=N)N)C(=O)N[C@@H](Cc1ccc(O)cc1)C(N)=O)[C@@H](C)O (Ac-KLRHYLNLLTRQRY-NH2),EC50,[6],> 1000 nM
same,EC50,[7],0.5 nM
same,Efficacy,[2],68%
CC(=O)N[C@@H](CNC(=O)CCC(=O)N[C@@H](CCCCN)C(=O)N[C@@H](CCCCN)C(=O)N[C@H](Cc1cccc2ccccc12)C(=O)N[C@@H](Cc1ccccc1)C(=O)N[C@H](Cc1c[nH]c2ccccc12)C(=O)N[C@@H](CC(C)C)C(=O)N[C@@H](CC(C)C)C(N)=O)C(=O)N[C@@H](CC(C)C)C(=O)N[C@@H](CCCNC(=N)N)C(=O)N[C@@H](Cc1cnc[nH]1)C(=O)N[C@@H](Cc1ccc(O)cc1)C(=O)N[C@@H](CC(C)C)C(=O)N[C@@H](CC(N)=O)C(=O)N[C@@H](CC(C)C)C(=O)N[C@@H](CC(C)C)C(=O)N[C@H](C(=O)N[C@@H](CCCNC(=N)N)C(=O)N[C@@H](CCC(N)=O)C(=O)N[C@@H](CCCNC(=N)N)C(=O)N[C@@H](Cc1ccc(O)cc1)C(N)=O)[C@@H](C)O,EC50,[6]; cos-7,110 nM
same,EC50,[7]; cos-7,2 nM
same,IC50,[8],70.4 nM
same,IC50,[9],9.7 nM
CC(C)C[C@H](NC(=O)[C@H](CC(C)C)NC(=O)[C@@H](Cc1c[nH]c2ccccc12)NC(=O)[C@H](Cc1ccccc1)NC(=O)[C@H](Cc1cccc2ccccc12)NC(=O)[C@H](CCCCN)NC(=O)CCC(=O)O)C(N)=O,Efficacy,[1],88%
CC(C)C[C@H](NC(=O)[C@@H](Cc1c[nH]c2ccccc12)NC(=O)[C@H](Cc1ccccc1)NC(=O)[C@H](Cc1cccc2ccccc12)NC(=O)[C@@H](N)CCCCN)C(=O)N[C@@H](CCC(N)=O)C(=O)O,Efficacy,[1],92%
CC(=O)N[C@@H](CCCCNC(=O)CCCCCNC(=O)[C@H](CC(N)=O)NC(=O)[C@H](CC(C)C)NC(=O)[C@@H](Cc1c[nH]c2ccccc12)NC(=O)[C@H](Cc1ccccc1)NC(=O)[C@@H](Cc1cccc2ccccc12)NC(=O)[C@@H](N)CCCCN)C(=O)N[C@@H](CC(C)C)C(=O)N[C@@H](CCCNC(=N)N)C(=O)N[C@@H](Cc1cnc[nH]1)C(=O)N[C@@H](Cc1ccc(O)cc1)C(=O)N[C@@H](CC(C)C)C(=O)N[C@@H](CC(N)=O)C(=O)N[C@@H](CC(C)C)C(=O)N[C@@H](CC(C)C)C(=O)N[C@H](C(=O)N[C@@H](CCCNC(=N)N)C(=O)N[C@@H](CCC(N)=O)C(=O)N[C@@H](CCCNC(=N)N)C(=O)N[C@@H](Cc1ccc(O)cc1)C(N)=O)[C@@H](C)O,EC50,[6],267 nM
same,Efficacy,[1],64%
CC(C)C[C@H](NC(=O)[C@@H](Cc1c[nH]c2ccccc12)NC(=O)[C@H](Cc1ccccc1)NC(=O)[C@@H](Cc1cccc2ccccc12)NC(=O)[C@@H](N)CCCCN)C(=O)N[C@@H](CC(N)=O)C(=O)O,EC50,[6]; cos-7,189 nM
CC(=O)N[C@@H](CCCCNC(=O)CCNC(=O)[C@H](CC(N)=O)NC(=O)[C@H](CC(C)C)NC(=O)[C@@H](Cc1c[nH]c2ccccc12)NC(=O)[C@H](Cc1ccccc1)NC(=O)[C@@H](Cc1cccc2ccccc12)NC(=O)[C@@H](N)CCCCN)C(=O)N[C@@H](CC(C)C)C(=O)N[C@@H](CCCNC(=N)N)C(=O)N[C@@H](Cc1cnc[nH]1)C(=O)N[C@@H](Cc1ccc(O)cc1)C(=O)N[C@@H](CC(C)C)C(=O)N[C@@H](CC(N)=O)C(=O)N[C@@H](CC(C)C)C(=O)N[C@@H](CC(C)C)C(=O)N[C@H](C(=O)N[C@@H](CCCNC(=N)N)C(=O)N[C@@H](CCC(N)=O)C(=O)N[C@@H](CCCNC(=N)N)C(=O)N[C@@H](Cc1ccc(O)cc1)C(N)=O)[C@@H](C)O,EC50,[6],331 nM
same,Efficacy,[1],74%
CC(=O)NC(CN)C(=O)N[C@@H](CC(C)C)C(=O)N[C@@H](CCCNC(=N)N)C(=O)N[C@@H](Cc1cnc[nH]1)C(=O)N[C@@H](Cc1ccc(O)cc1)C(=O)N[C@@H](CC(C)C)C(=O)N[C@@H](CC(N)=O)C(=O)N[C@@H](CC(C)C)C(=O)N[C@@H](CC(C)C)C(=O)N[C@H](C(=O)N[C@@H](CCCNC(=N)N)C(=O)N[C@@H](CCC(N)=O)C(=O)N[C@@H](CCCNC(=N)N)C(=O)N[C@@H](Cc1ccc(O)cc1)C(N)=O)[C@@H](C)O (some centres undefined) (Ac-[ξDap]LRHYLNLLTRQRY-NH2),EC50,[7],0.4 nM
same,Efficacy,[2],77%
CC(C)C[C@H](NC(=O)[C@@H](Cc1c[nH]c2ccccc12)NC(=O)[C@H](Cc1ccccc1)NC(=O)[C@@H](Cc1cccc2ccccc12)NC(=O)[C@@H](N)CCCCN)C(=O)N[C@@H](CCC(N)=O)C(=O)O,EC50,[6]; cos-7,70.2 nM
same,EC50,[7]; cos-7,> 1000 nM
CC(C)C[C@H](NC(=O)[C@H](CC(C)C)NC(=O)[C@@H](Cc1c[nH]c2ccccc12)NC(=O)[C@H](Cc1ccccc1)NC(=O)[C@H](Cc1cccc2ccccc12)NC(=O)[C@H](CCCCN)NC(=O)[C@H](CCCCN)NC(=O)CCC(=O)O)C(N)=O,Efficacy,[1],84%
CC(C)C[C@H](NC(=O)[C@H](CC(C)C)NC(=O)[C@@H](Cc1c[nH]c2ccccc12)NC(=O)[C@H](Cc1ccccc1)NC(=O)[C@@H](Cc1cccc2ccccc12)NC(=O)[C@H](CCCCN)NC(=O)CCC(=O)O)C(N)=O,EC50,[6]; cos-7,29 nM
same,EC50,[7]; cos-7,> 1000 nM

# — ChEMBL document CHEMBL3576822 (J Med Chem, 2015)
